Results: ChEMBL document CHEMBL1155695, “Prenylated benzoic acid derivatives from Ferula kuhistanica” (2000)
The source made the active and inactive calls. The calls are words filed in the database; no cut-off is given here.

Columns and labels:
Assay type in all cases: functional
[1] = Immunosuppressive activity against human peripheral mononuclear cells assessed as inhibition of LPS-stimulated IL4 production at 3 ug/mL
In short: (§1)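 Whole blood from healthy human volunteers was used as the cell source for the immunosuppression screen. Other details follow a previously published method.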

[2] = Immunosuppressive activity against human peripheral mononuclear cells assessed as inhibition of LPS-stimulated IFN-gamma production at 3 ug/mL; in short: as §1
[3] = Immunosuppressive activity against human peripheral mononuclear cells assessed as inhibition of LPS-stimulated IL2 production at 3 ug/mL; in short: as §1
Homo sapiens [4] = species: Homo sapiens; assay: Immunosuppressive activity against human peripheral mononuclear cells assessed as inhibition of LPS-stimulated IFN-gamma production at 10 ug/mL; in short: as §1
Homo sapiens [5] = species: Homo sapiens; assay: Immunosuppressive activity against human peripheral mononuclear cells assessed as inhibition of LPS-stimulated IL4 production at 10 ug/mL; in short: as §1
Homo sapiens [6] = species: Homo sapiens; assay: Immunosuppressive activity against human peripheral mononuclear cells assessed as inhibition of LPS-stimulated IL2 production at 10 ug/mL; in short: as §1
[7] = Immunosuppressive activity against human peripheral mononuclear cells assessed as inhibition of LPS-stimulated IFN-gamma production at 0.3 ug/mL; in short: as §1
[8] = Immunosuppressive activity against human peripheral mononuclear cells assessed as inhibition of LPS-stimulated IL4 production at 0.3 ug/mL; in short: as §1
[9] = Immunosuppressive activity against human peripheral mononuclear cells assessed as inhibition of LPS-stimulated IL2 production at 0.3 ug/mL; in short: as §1

| Structure (SMILES) | Activity (Homo sapiens [4]) | Activity (Homo sapiens [5]) | Activity (Homo sapiens [6]) | further results |
| --- | --- | --- | --- | --- |
| CC(C)=CCC/C(C)=C/CC[C@@]1(C)Oc2ccc(C(=O)O)cc2C[C@H]1O (racemic) [KUHISTANOL D] | – | – | – | inhibition at 3 µg/mL [1]: 70.3%; inhibition at 3 µg/mL [2]: 61.8%; inhibition at 3 µg/mL [3]: 77.3% |
| C/C(=C\Cc1cc(C(=O)O)ccc1O)CC/C=C(\C)CCC(O)C(C)(C)O (racemic) | inactive | inactive | inactive | – |
| C[C@]12C=CC(=O)C=C1CC[C@@H]1[C@@H]2[C@@H](O)C[C@@]2(C)[C@H]1CC[C@]2(O)C(=O)CO [PREDNISOLONE] | – | – | – | inhibition at 0.3 µg/mL [7]: 60.2%; inhibition at 0.3 µg/mL [8]: 55.3%; inhibition at 0.3 µg/mL [9]: 65.6% |
| C/C(=C\Cc1cc(C(=O)O)ccc1O)CCC(O)[C@]1(C)CC[C@H](C(C)(C)O)O1 (stereo not given in full) | inactive | inactive | inactive | – |
| CC(C)=CCCC(C)(O)C(O)CC/C(C)=C/Cc1cc(C(=O)O)ccc1O (stereo not given) | inactive | inactive | inactive | – |
